According to ChEMBL document CHEMBL1149827, “Dichapetalin-type triterpenoids and lignans from the aerial parts of Phyllanthus acutissima” (J Nat Prod, 2008):
In brackets after ≈: the same amount, converted by molar mass.

Columns and labels:
[1] = test system: KB; test: Cytotoxicity against human KB cells after 72 hrs by sulforhodamine B assay; assay type: functional; conditions: read-out: ED50 (the source's name)
Procedure, shortened: (§1)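 SRB assay. Samples from […] DMSO stock, final DMSO 0.5%, triplicate, 72 h at 37 °C, 5% CO2. Media: P-388 Fisher's + 5% BCS; KB DMEM + 10% BCS; Col-2, ASK MEM + 10% FBS; MCF-7, Lu-1 MEM + 5% BCS. TCA-fixed, 0.4% SRB stain, dye solubilized in 10 mM trizma base, A515 read. ED50 reported.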

[2] = test system: MCF7; test: Cytotoxicity against human MCF7 cells after 72 hrs by sulforhodamine B assay; assay type: functional; conditions: MCF7, 72 h, read-out: ED50 (the source's name); procedure, shortened: as §1
[3] = test system: Col2; test: Cytotoxicity against human Col2 cells after 72 hrs by sulforhodamine B assay; assay type: functional; conditions: Col2, 72 h, read-out: ED50 (the source's name); procedure, shortened: as §1
[4] = test system: Lu1; test: Cytotoxicity against human Lu1 cells after 72 hrs by sulforhodamine B assay; assay type: functional; conditions: Lu1, 72 h, read-out: ED50 (the source's name); procedure, shortened: as §1
[5] = Cytotoxicity against rat ASK cells after 72 hrs by sulforhodamine B assay; assay type: functional; conditions: read-out: ED50 (the source's name); procedure, shortened: as §1
[6] = test system: P388; test: Cytotoxicity against mouse P388 cells after 72 hrs by sulforhodamine B assay; assay type: functional; conditions: P388, 72 h, read-out: ED50 (the source's name); procedure, shortened: as §1
[7] = test system: L1210; test: Cytotoxicity against mouse L1210 cells; assay type: functional
[8] = test system: Human immunodeficiency virus 1; test: Antiviral activity against deltaTat/Rev deffective HIV1 in 1A2 cells assessed as inhibition of metabolic activity in uninfected cells; assay type: functional; conditions: Human immunodeficiency virus 1, 1A2
Procedure, shortened: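 Uninfected 1A2 cells (same batch), run in parallel with the syncytium assay, with medium in place of virus. Serial dilutions in duplicate wells, 3 days. XTT–phenazine methosulfate added; formazan read at A450 with A650 reference. IC50 is the dose inhibiting 50% of metabolic activity.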

[9] = molecular target: Human immunodeficiency virus type 1 reverse transcriptase (Human immunodeficiency virus 1) (UniProt Q72547); test: Inhibition of HIV1 reverse transcriptase at 200 ug/ml
Procedure, shortened: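 Tannin-free samples at final 200 µg/mL in 10% DMSO added to the reaction mix before HIV-1 RT. Control with 10% DMSO only; nevirapine (2 µg/mL) positive control. Duplicate wells averaged, % RT inhibition calculated.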

[10] = test system: Human immunodeficiency virus 1; test: Antiviral activity against deltaTat/Rev deffective HIV1 in 1A2 cells assessed as reduction of syncytium formation; assay type: functional, organism-based; conditions: Human immunodeficiency virus 1, 1A2
Procedure, shortened: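 1A2 cells seeded, then compound added as 2-fold serial dilutions in triplicate. After 1 h preincubation, ∆Tat/RevMC99 virus added. Virus, cell and cytotoxicity control wells; AZT positive control. EC50 is the concentration reducing syncytium formation by 50%.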

[11] = test system: Human immunodeficiency virus 1; test: Selectivity index, ratio of IC50 for deltaTat/Rev deffective HIV1 in 1A2 cells to EC50 for deltaTat/Rev deffective HIV1 in 1A2 cells; assay type: functional
Procedure, shortened: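 Ratio of the XTT IC50 in uninfected 1A2 cells to the syncytium-reduction EC50 against ∆Tat/RevMC99 virus in 1A2 cells.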

Row | SMILES | EC50 [1] [µg/mL] | EC50 [2] [µg/mL] | EC50 [3] [µg/mL] | EC50 [4] [µg/mL] | EC50 [5] [µg/mL] | EC50 [6] [µg/mL] | EC90 [7] [µg/mL] | IC50 [8] [µg/mL] | inhibition [9] [%] | EC50 [10] [µg/mL] | Ratio IC50/EC50 [11]
1 | COc1cc2c(=O)oc3c(OC)c(O)cc4c(=O)oc(c1OC)c2c34 | > 5 | > 5 | > 5 | > 5 | > 5 | > 5 |  |  |  |  | 
2 | C/C(=C\[C@H]1C[C@@H]([C@@H]2CC[C@]34C[C@]23C=C[C@@H]2[C@@]3(C)CC=C5C[C@@H](c6ccccc6)OC[C@]5(C)[C@@H]3C[C@@H](O)[C@]24C)C(=O)O1)CO [DICHAPETALIN A] |  |  |  |  |  |  | < 0.0001 |  |  |  | 
3 | O=C1OCc2cc3cc4c(cc3c(-c3ccc5c(c3)OCO5)c21)OCO4 [TAIWANIN C] | > 5 | > 5 | > 5 | > 5 | > 5 | > 5 |  | > 125 | 88.2 | > 125 | 
4 | CO[C@@]1(C)CO[C@@]2(C=C([C@@H]3CC[C@]45C[C@]34CC[C@@H]3[C@@]4(C)CC=C6C[C@@H](c7ccc8c(c7)OCO8)OC[C@]6(C)[C@@H]4C[C@@H](O)[C@]35C)C(=O)O2)C1 | > 5 | > 5 | > 5 | > 5 | > 5 | 0.5 (≈ 0.759 µM) |  | > 125 | 55.5 | 86.1 (≈ 131 µM) | >1.5
5 | Cc1c2ccncc2c(C)c2c1[nH]c1ccccc12 [ELLIPTECINE] | 0.7 (≈ 2.84 µM) | 0.4 (≈ 1.62 µM) | 0.5 (≈ 2.03 µM) | 0.2 (≈ 0.812 µM) | 0.2 (≈ 0.812 µM) | 0.2 (≈ 0.812 µM) |  |  |  |  | 
6 | COc1cc(/C=C2/C(=O)OC[C@H]2Cc2ccc(O)c(OC)c2)ccc1O [ACUTISSIMALIGNAN B] | > 5 | > 5 | > 5 | > 5 | > 5 | > 5 |  | 48.2 (≈ 135 µM) | 45.4 | 9.9 (≈ 27.8 µM) | 4.9
7 | CO[C@@]1(C)CO[C@@]2(C=C([C@@H]3CC[C@]45C[C@]34CC[C@@H]3[C@@]4(C)CC=C6C[C@@H](c7ccccc7)OC[C@]6(C)[C@@H]4C[C@@H](O)[C@]35C)C(=O)O2)C1 | > 5 | > 5 | > 5 | > 5 | > 5 | 0.4 (≈ 0.651 µM) |  | > 125 | 65.9 | 72.9 (≈ 119 µM) | >1.7
8 | CO[C@@]1(C)CO[C@@]2(C1)OC(=O)[C@H]([C@@H]1CC[C@]34C[C@]13CC[C@@H]1[C@@]3(C)CC=C5C[C@@H](c6ccc7c(c6)OCO7)OC[C@]5(C)[C@@H]3C[C@@H](O)[C@]14C)[C@H]2O | > 5 | 1.1 (≈ 1.63 µM) | 4.8 (≈ 7.09 µM) | 3.1 (≈ 4.58 µM) | > 5 | 0.005 (≈ 0.00739 µM) |  | 31.6 (≈ 46.7 µM) | -0.5 | < 3.9 | >8.1
9 | COc1cc2c(O[C@@H]3OC[C@H](O)[C@H](O)[C@H]3O)c3c(c(-c4ccc5c(c4)OCO5)c2cc1OC)C(=O)OC3 [ACUTISSIMALIGNAN A] | 0.59 (≈ 1.15 µM) | 0.22 (≈ 0.429 µM) | 0.25 (≈ 0.488 µM) | 0.14 (≈ 0.273 µM) | 2.3 (≈ 4.49 µM) | 0.02 (≈ 0.039 µM) |  | 12.3 (≈ 24 µM) | 10.7 | < 3.9 | >3.1
10 | O=C1OC[C@@H](Cc2ccc3c(c2)OCO3)/C1=C\c1ccc2c(c1)OCO2 [ISOGADIAN] | > 5 | > 5 | > 5 | > 5 | > 5 | > 5 |  | > 125 | 39.7 | 34.6 (≈ 98.2 µM) | >3.6
11 | COc1c(OC(C)=O)cc2c(=O)oc3c(O)c(O[C@@H]4O[C@@H](C)[C@H](OC(C)=O)[C@@H](OC(C)=O)[C@H]4OC(C)=O)cc4c(=O)oc1c2c34 | > 5 | > 5 | > 5 | > 5 | > 5 | > 5 |  | 24.9 (≈ 39.5 µM) | 51 | 15.7 (≈ 24.9 µM) | 1.6
12 | COc1c(O)cc2c(=O)oc3c(O)c(O[C@@H]4O[C@@H](C)[C@H](O)[C@@H](O)[C@H]4O)cc4c(=O)oc1c2c34 | > 5 | > 5 | > 5 | > 5 | > 5 | > 5 |  | > 125 | -9.2 | > 125 | 
